Sampled rows, rich in hits. Any-hit rate of the full collection: about 1.6%.
LEDGF integ inh = blocks HIV-1 LEDGF/p75-dependent DNA integration. TR-FRET IN-LEDGF/p75 DNA integration, Eu/Cy5. inhibition, % at 3.7 µM. 370,000 compounds, 0.64% hits. AID 743269;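 active = inhibition above the screen-wide mean plus 3 SD, cut at about 13% in these data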;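 note: signal is the Cy5 over europium emission ratio at 671 and 618 nm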
TDP2 absorb = TDP2 (human) inhibition, absorbance primary screen; O95551; recombinant TDP2, T5PNP hydrolysis, p-nitrophenol absorbance 415 nm; inhibition, % at 12.8 µM; 370,000 compounds, 0.34% hits; AID 720702;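 active = inhibition above the mean of all tested compounds plus 3 SD, set per campaign, cut at about 25% in these data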
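System – recombinant human TDP2 · Amount – 120 nM TDP2 per well · Buffer or medium – Mg2+-containing Tris-HCl buffer, pH 7.5 · Reagent – T5PNP substrate, 5 mM · Dosing – 12.8 µM single point, 1% DMSO · Incubation – 2 h at 37 °C · Measured by – epi absorbance · Read-out basis – percent inhibition · Benchmarks – high control without enzyme, low control DMSO plus TDP2 · Repeats – singlicate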
MBD2 DNA inh = MBD2-methylated oligo binding inhibition; Q9UBB5; TR-FRET, MBD2 binding to methylated oligonucleotide; inhibition, % at 4.4 µM; 370,000 compounds, 0.31% hits; AID 686964; in the data active = inhibition above about 13%
Target sequence (Q9UBB5 whole entry, looked up): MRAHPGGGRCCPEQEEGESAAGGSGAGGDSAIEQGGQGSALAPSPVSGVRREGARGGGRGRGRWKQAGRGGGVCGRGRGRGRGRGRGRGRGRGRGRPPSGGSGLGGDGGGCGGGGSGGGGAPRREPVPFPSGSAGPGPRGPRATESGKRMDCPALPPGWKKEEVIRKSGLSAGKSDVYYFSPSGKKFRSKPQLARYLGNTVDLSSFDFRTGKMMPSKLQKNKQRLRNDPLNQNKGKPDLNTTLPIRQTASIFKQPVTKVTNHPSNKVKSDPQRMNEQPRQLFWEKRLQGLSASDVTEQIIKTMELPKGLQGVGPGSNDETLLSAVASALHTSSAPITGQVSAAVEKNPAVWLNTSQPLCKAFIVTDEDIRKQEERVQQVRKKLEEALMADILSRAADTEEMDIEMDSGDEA
UHRF1 MBD2 ctr = UHRF1 methyl-DNA binding inhibition. Q96T88. UHRF1 binding to methylated oligo, TR-FRET. inhibition, % at 4.4 µM. 370,000 compounds, 0.75% hits. AID 687016; in the data active = inhibition above about 21%;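 note: UHRF1 SRA domain binding a hemimethylated CpG hairpin DNA probe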
IN multimer up = activates HIV-1 integrase multimerization in LEDGF counter-screen. shares compounds with LEDGF integ inh. TR-FRET HIV-1 integrase multimerization, biochemical. activation, % at 7.7 µM. 2,000 compounds, 17% hits. AID 1053131; in the data active = activation above about 8.9%
TRFRET interf = counter-screen for LEDGF/p75 integration inhibitors: TR-FRET optical interference; inhibition, % at 7.7 µM; 2,000 tested, under 10 active; shares compounds with LEDGF integ inh; TR-FRET optical interference counterscreen, HIV-1 IN multimerization;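 active = inhibition above the mean over all tested compounds plus 3 SD, which no compound reached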
IN-LEDGF confirm = confirmation of HIV-1 LEDGF/p75-dependent integration inhibitors; shares compounds with LEDGF integ inh; TR-FRET LEDGF/p75-dependent HIV-1 integration, biochemical; inhibition, % at 3.7 µM; 2,000 compounds, 36% hits; AID 1053136; in the data active = inhibition above about 14%
Hits are given with their value; - = inactive; . = no result shown.

SMILES | LEDGF integ inh | TDP2 absorb | MBD2 DNA inh | UHRF1 MBD2 ctr | IN multimer up | TRFRET interf | IN-LEDGF confirm
N#Cc1nc(-c2ccc(F)cc2)oc1NCc1ccccc1 | 15 | - | - | - | - | - | -
Cn1c(SCC(=O)Nc2ccccc2-c2ccccc2)nnc1-c1cnccn1 | - | - | - | - | . | . | .
C[C@@H]1CCN(C2CC2)S(=O)(=O)c2c(cccc2N2CCC[C@@H]2C)O1 | - | - | - | - | . | . | .
COc1cc(O)c(C(C)=O)c(CC(=O)O)c1 | 31.3 | - | - | 28.5 | 32.7 | - | 59.4
Cn1cc(C(=O)NCC(=O)Nc2ccccc2Br)cn1 | - | - | - | - | . | . | .
Cc1ccc(C(=O)N2CCC(Oc3cccnc3)CC2)cc1 | - | - | - | - | . | . | .
COCC(C)n1c(C)cc(C(=O)CN2c3cccc4cccc(c34)S2(=O)=O)c1C (stereo not drawn) | - | - | - | - | . | . | .
Oc1ccc(-c2n[nH]c(=S)n2Cc2ccco2)cc1 | - | - | - | - | . | . | .
COCCN(C(=O)c1ccc2ccccc2c1)c1c(N)n(Cc2ccccc2)c(=O)[nH]c1=O | - | - | - | - | . | . | .
COc1ccc(/C=N/NC(=O)c2nn(-c3ccccc3)c(=O)c3c(N)scc23)cc1 | 17 | - | - | - | - | - | 17
Cc1cc2c(NC(=O)CCCC(=O)O)cccc2nn1 | - | - | - | - | . | . | .
CSC1=N/C(=C\c2ccc(C)s2)C(=O)S1 | - | - | - | - | . | . | .
CN1CCN(C(=S)C(=O)NCc2ccccc2)CC1 | - | - | - | - | . | . | .
O=C1C(=Cc2ccco2)C(=O)c2ccccc21 | 14 | - | - | - | - | - | -
O=C(CSc1nnc(-c2ccccc2)n1Cc1ccco1)Nc1ccc(OCc2ccccc2)cc1 | - | - | - | - | . | . | .
Cc1cc(C(=O)CN2c3cccc4cccc(c34)S2(=O)=O)c(C)n1C | 20 | - | - | - | - | - | -
Cc1ccc(S(=O)(=O)N2CC(CBr)=CCC2c2ccccc2)cc1 (stereo not drawn) | - | - | - | - | . | . | .
COc1ccccc1N(CC(=O)NCc1ccco1)S(=O)(=O)c1ccc(C)cc1 | 23 | - | - | 29 | - | - | 28
O=C(c1cccnc1Cl)N1CCC(Oc2cccnc2)CC1 | - | - | - | - | . | . | .
COCC1CN(CCc2ccc(F)cc2)S(=O)(=O)c2c(F)cccc2O1 (stereo not drawn) | 18 | - | - | - | - | - | -
O=C(O)c1cccc2cccc(-c3c4ccc(=O)c(O)c-4oc4c(O)c(O)ccc34)c12 | 89.7 | - | 66.5 | 91.6 | 70.8 | - | 93.4
C[C@H]1CCCN1c1cccc2c1S(=O)(=O)N1CC[C@@H](C1)O2 | - | - | - | - | . | . | .
O=C1O[C@@H](c2ccc(O)cc2)Cc2cccc(O)c21 | - | - | - | - | . | . | .
Cc1ccc(C(=O)ONc2ccc(N=NC(=O)c3ccccc3O)cc2)cc1 | 20 | - | - | - | - | - | -
Cc1cccc(C)c1NC(=O)CCCCCC1NC(=O)NC1C (stereo not drawn) | 20 | - | - | - | - | - | -
CCCN(C)C1CN(Cc2cn(Cc3ccc(Cl)cc3)nn2)S(=O)(=O)C1 (stereo not drawn) | - | - | - | - | . | . | .
Cc1ccc(C2CC(=O)N3CN(c4ccc(Br)cc4)CSC3=C2C#N)o1 (stereo not drawn) | 43 | - | - | 41 | - | - | 40
COc1ccc(CNc2ccccc2)cc1Br | 22 | - | - | - | - | - | -
CCCC1CCC2(CC1)CCC2OC(=S)Nc1cccc(C(F)(F)F)c1 (stereo not drawn) | - | - | - | - | . | . | .
O=C(CCCOc1ccc(Cl)cc1Cl)NCCCn1ccnc1 | 27 | - | - | - | - | - | -
